Sampled rows, rich in hits. Any-hit rate of the full collection: about 2.6%.
NR1D1 modulator: modulators of Rev-erb alpha DNA binding, primary screen, biochemical, FITC-DNA, fluorescence polarization, uHTS. Nuclear receptor subfamily 1 group D member 1 (Homo sapiens), P20393. Rev-erbα–FITC-DNA binding, 90 min. activity, % at 10 µM. 0.79% of 370,000 active. AID 1259318, 2017;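 active means activity above about 14%, limit read from the data; passing the limit was not always enough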
NR2E3 ag-1: inhibitors of NR2E3-RetCOR corepressor binding, primary screen, NR2E3 agonist project, biochemical, TR-FRET, GST-NR2E3, biotin-RetCOR. Photoreceptor-specific nuclear receptor (Homo sapiens), Q9Y5X4. 1536-well. 0.12% of 320,000 active. inhibition of corepressor binding, % at 4.78 µM;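 active means percent inhibition above the cutoff of mean plus 3 SD of all tested compounds, set per screening campaign, cut at about 20% in these data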
Target sequence (Q9Y5X4 whole entry, looked up): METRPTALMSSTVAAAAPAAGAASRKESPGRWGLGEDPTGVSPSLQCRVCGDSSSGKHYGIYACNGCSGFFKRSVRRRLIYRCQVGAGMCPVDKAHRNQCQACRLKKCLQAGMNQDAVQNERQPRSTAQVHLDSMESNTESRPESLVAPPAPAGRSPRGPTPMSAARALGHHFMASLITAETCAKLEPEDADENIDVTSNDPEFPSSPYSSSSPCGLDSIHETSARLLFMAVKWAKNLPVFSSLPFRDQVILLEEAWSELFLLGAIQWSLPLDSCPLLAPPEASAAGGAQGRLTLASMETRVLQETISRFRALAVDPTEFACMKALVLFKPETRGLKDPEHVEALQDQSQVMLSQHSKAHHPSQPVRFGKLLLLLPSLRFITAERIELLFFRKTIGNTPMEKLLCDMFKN
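Material – GST-tagged NR2E3 plus biotinylated RetCOR corepressor · Quantity – NR2E3 fusion 1.35 nM · Times – 5 h incubation at 4 °C · Medium – pH 7.5 Tris-based buffer · Technique – TR-FRET, Eu(K)-anti-GST donor, streptavidin-D2 acceptor, ex 340, em 617/671 nm · Benchmarks – high control biotin, low control 0.6% DMSO · Format – 1536-well plates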
rCAG RNA binder: binders of r(CAG) RNA repeats, primary screen, biochemical, fluorescence; r(CAG) RNA repeat, TO-PRO-1 dye displacement fluorescence; 1.3% of 370,000 active; inhibition, % at 3 µM; AID 651821, 2012;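 active means inhibition above the plate cutoff, the mean of all test compounds on that plate plus 3 SD, cut at about 35% in these data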;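 further: higher means more dye released from RNA so lower well fluorescence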
PG9 binder: binders of HIV-1 gp120 antibody PG9, primary screen, biochemical, TR-FRET. AID 624416, 2012. inhibition, % at 6.7 µM. 0.43% of 360,000 active. HIV-1 gp120 / PG9 antibody interaction. TR-FRET gp120-PG9 antibody binding; in the data active means inhibition above about 8.5%
NR2E3 ag-2: NR2E3 agonists in two-hybrid cells, primary screen, cell-based, luminescence, CHO-S, Gal4-NCOR/VP16-NR2E3; 0.35% of 360,000 active; inhibition of corepressor binding, % at 3.98 µM; AID 602229, 2012; luciferase; Photoreceptor-specific nuclear receptor (Homo sapiens), Q9Y5X4;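 active means inhibition above the mean of all tested compounds plus 3 SD, cut at about 70% in these data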;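 further: higher means lower luciferase signal from less NR2E3 corepressor binding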
NR2E3 ag conf: NR2E3 agonist confirmation in cells, cell-based, luminescence, CHO-S two-hybrid. shares compounds with NR2E3 ag-2. CHO-S mammalian two-hybrid NR2E3-NCOR, luciferase luminescence. inhibition, % at 3.98 µM. 51% of 2,300 active. AID 624378, 2012;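 active means average inhibition above a cutoff equal to the mean inhibition of all tested compounds plus one SD, cut at about 70% in these data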
GAL4-VP16 luc: GAL4-VP16 reporter modulators, confirmation, counter-screen for NR2E3 agonist project, cell-based, luminescence, CHO-S, high throughput | shares compounds with NR2E3 ag-2 | CHO-S GAL4-VP16 luciferase reporter | inhibition, % at 3.98 µM | 29% of 2,300 active | AID 624379, 2012;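 active means mean inhibition above a cutoff equal to the average over all tested compounds plus one standard deviation, cut at about 70% in these data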;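 further: luciferase from a UAS reporter driven by GAL4-VP16 transactivation; higher means less reporter light so more repression of VP16 activity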
Numbers stand for hits; - = inactive; . = no result given.

SMILES	NR1D1 modulator	NR2E3 ag-1	rCAG RNA binder	PG9 binder	NR2E3 ag-2	NR2E3 ag conf	GAL4-VP16 luc
COc1ccc(C(=O)COC(=O)CCCN=C2NS(=O)(=O)c3ccccc32)c(OC)c1	-	-	-	-	-	.	.
COCC1CCN(C(=O)c2cc(COc3ccc4ncccc4c3)on2)CC1	-	-	-	-	-	90.7	75.0
COc1cc(C2C(=O)c3ccccc3C2=O)ccc1O	-	-	-	-	-	.	.
COc1ccc(NC(=O)N2CCN(c3cccc(C(F)(F)F)c3)CC2)cc1	-	-	-	-	-	.	.
O=C1N/C(=C\c2ccc(O)cc2)C(O)=C1C=NCc1ccccc1	-	-	-	-	-	72.8	-
CC(C)(C)C(=O)C(Oc1ccc(Cl)cc1)n1ccnc1 (stereo not given)	-	.	.	.	.	.	.
Cc1ccc(C(=O)Nn2c(N)c(S(=O)(=O)c3ccc(C)cc3)c3nc4ccccc4nc32)cc1	-	-	-	-	-	.	.
Cc1c(C(=O)NCc2cccc(C(F)(F)F)c2)sc(=O)n1Cc1ccc(S(=O)(=O)N(C)C)cc1	-	.	-	-	-	.	.
C=C1C(=O)C=C[C@]2(C)C[C@@H]3OC(=O)[C@](C)(O)[C@H]3C[C@@H]12	-	-	-	-	-	-	-
COc1ccccc1-c1cnc(C(O)c2ccc(F)cc2C)[nH]1 (stereo not given)	-	.	-	-	-	.	.
N#C/C(=C1/SC[C@@H](c2ccc(Cl)cc2Cl)S1)n1ccnc1	-	.	.	.	.	.	.
NC(=O)C(c1ccc(Cl)cc1)c1ccc(Sc2ccc(Cl)cc2)nn1 (stereo not given)	-	-	-	-	-	87.2	-
COc1cc(CN2CCN(c3ncc(Cc4ccccc4)cn3)CC2)cc(OC)c1	-	.	-	-	.	.	.
O=C(CSc1nnc(-c2cccs2)o1)c1ccc(F)cc1	-	.	-	.	.	.	.
CSc1ccccc1OCc1cc(C(=O)N2CCC(c3ccncc3)CC2)no1	-	-	-	-	101.0	92.9	78.8
O=C(c1cc(COc2ccc3ncccc3c2)on1)N1CCCC1	-	-	-	-	83.8	79.8	-
COc1ccc(C(=O)NCCCNc2nc3cc(C)cc(C)c3cc2C#N)cc1	-	.	-	-	-	.	.
S=C(NN=C1CCCCC1=NNC(=S)N1CCOCC1)N1CCOCC1	-	.	-	-	.	.	.
CCCCNC(=O)C1(C)CCN1C(=O)c1sccc1C (stereo not given)	-	.	-	-	-	.	.
O=C(COc1ccccc1O)NNc1ccccc1	-	-	-	-	-	-	-
COc1ccc(O)c(/C=N/Nc2nc(Nc3ccccc3)nc(-n3nc(C)cc3C)n2)c1	-	-	-	-	96.4	-	-
COc1ccc(CCNC(=O)Cc2ccc(OCc3ccccc3)c(OC)c2[N+](=O)[O-])cc1OCc1ccccc1	-	-	-	-	101	88	73
Cc1nn(C(C)(C)C)c(C)c1/C=N/OC(=O)Nc1ccc(Cl)cc1	-	-	-	-	97	-	91
O=C1NC[C@H](c2ccccc2)OC(=O)[C@@H](Cc2ccc(F)cc2)C/C=C\C[C@H]1CC(=O)N(CCO)Cc1ccccc1	-	.	-	-	-	-	-
COc1cccc(OCc2cc(C(=O)N(C)Cc3nccn3C)no2)c1	-	-	-	-	-	.	.
SMILES	NR1D1 modulator	NR2E3 ag-1	rCAG RNA binder	PG9 binder	NR2E3 ag-2	NR2E3 ag conf	GAL4-VP16 luc
Nc1ccc(Nc2ccccc2)c(S(=O)(=O)O)c1	-	-	-	-	-	.	.
COc1ccc(/C=C2\SC(=O)N(CCCC(=O)Nc3ccc(C(=O)O)cc3)C2=O)cc1	-	.	-	-	88	85	92
Cc1cccc(C)c1NC(=O)CN(C)C(=O)CCc1nc2sc3c(c2c(=O)[nH]1)CCCC3	-	-	-	-	-	.	.
COc1ccc(CNCCc2ccc(Cl)cc2)cc1OCc1ccccc1	.	-	.	.	-	82	71
CC(C)c1cc(C(=O)NC2CCCc3c2cnn3-c2ccccc2F)no1 (stereo not given)	-	-	-	-	-	-	-
COc1cc(OC)nc(-n2ncc(Br)c(Br)c2=O)n1	-	-	-	-	74	97	-
CCOC(=O)c1sc(NC(=O)c2ccc(OC)cc2)nc1C	-	-	-	-	-	.	.
COc1ccc2c(COC(=O)CC3Sc4ccccc4NC3=O)cc(=O)oc2c1 (stereo not given)	-	-	-	-	-	.	.
CC(NC(=O)c1cc(COc2ccc3ncccc3c2)on1)c1ccc(F)cc1 (stereo not given)	-	-	-	-	85.5	96.4	88.0
CN(C)c1ccc(C=Cc2ccnc3ccccc23)cc1N	-	.	-	-	-	-	-
CCOc1ccc(CN(C)Cc2cc(=O)oc3c(C)c(C)ccc23)cc1OC	-	.	-	-	86.2	88.2	80.6
CC(=O)N1CCc2c(sc(NC(=O)c3ccc([N+](=O)[O-])o3)c2C(N)=O)C1	-	.	-	-	79	-	-
Cc1cccc(NC(=O)Nc2ccc3c(c2)CCC3)c1	-	-	-	-	-	.	.
NC(=O)c1ncn2c(=O)n(CCCl)nnc12	-	.	-	-	.	.	.
Cc1cnc(NC(=O)C2(C)CCN2C(=O)C(C)C)s1 (stereo not given)	-	.	-	-	-	.	.
Cc1ccc(NC(=O)c2sc3ncn(CC(=O)N4CCN(c5ccccn5)CC4)c(=O)c3c2C)cc1F	-	-	-	-	76.1	-	-
NC(=O)[C@H]1OC(O)[C@H](O)[C@@H](O)[C@@H]1O (stereo not given in full)	-	.	.	.	.	.	.
COc1ccc(NC(=O)CN(C)C(=O)CSc2ccc(Br)cc2)cc1	-	-	-	-	-	.	.
N#C/C(=C(/O)COC(=O)c1ccc(O)cc1)c1nc2ccccc2[nH]1	-	-	-	-	-	.	.
Cc1nn(Cc2ccccc2Cl)c2sc(C(=O)NC(C)(C)C)cc12	-	-	-	-	-	.	.
Cc1ccc(S(=O)(=O)Nc2cnc3ccccc3c2)cc1	-	-	-	-	-	-	-
C[C@H]1[C@H](c2ccccc2)Oc2cccc(NCCc3ccccc3)c2S(=O)(=O)N1Cc1cccc(F)c1	-	.	-	-	.	.	.
CCCCCCCCN1C(=O)[C@H](CC(=O)NCCC(C)C)C[C@@]2(C(=O)OC)CC(C)(C)CC=C12	-	.	-	-	.	.	.
Cc1cccc(OCC(=O)Nc2cc(NC(=O)COc3cccc(C)c3C)cc(C(=O)O)c2)c1C	-	-	-	-	-	.	.
COc1cc(SC)ccc1C(=O)Nc1nc2ccccc2[nH]1	-	-	-	-	110	95	91

Compound activity deposited in PubChem BioAssay by several laboratories.
